Measurements reported in ChEMBL document CHEMBL4715734, “Discovery of the Potent and Selective M1 PAM-Agonist N-[(3R,4S)-3-Hydroxytetrahydro-2H-pyran-4-yl]-5-methyl-4-[4-(1,3-thiazol-4-yl)benzyl]pyridine-2-carboxamide (PF-06767832): Evaluation of Efficacy and Cholinergic Side Effects” (J Med Chem, 2016).
Where a chain is given by its changes, count along the chain named. Calls of active or inactive are those of the source. The rule behind the calls is not given here.

Tests used:
[1] = Toxicity in male Beagle dog assessed as increase in blood pressure at 3 mg/kg, po observed upto 9 hrs post last dose by telemetry; type: organism-based, Canis lupus familiaris; settings: in vivo
How it was run: (§1)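 Crossover telemetry study in dogs at three oral doses (0.3, 1 and 3 mg/kg), N=4. Endpoints were blood pressure, maximum systolic left ventricular pressure, LV +dP/dt max, activity, heart rate, and RR, QT and QTc intervals, followed up to 9 h post dose.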

[2] = Toxicity in male Beagle dog assessed as change in CV end points at 0.3 mg/kg, po by telemetry; type: organism-based, Canis lupus familiaris; settings: in vivo; how it was run: as §1
[3] = Toxicity in dog assessed as ataxia at 45 mg/kg, po using spray-dried dispersion formulation measured after 45 mins; type: organism-based, Canis lupus familiaris; settings: in vivo, 0.75 h
How it was run: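 Dogs received single escalating oral doses as a spray-dried dispersion (10% drug loading with HPMCAS-M). The dispersion was suspended in 0.5 wt% methylcellulose/0.5 wt% HPMCAS in 20 mM tris buffer, pH 7.4. One dog per sex per dose was used, and clinical signs were recorded.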

[4] = fAUC (0 to 24 hrs) in dog at 15 mg/kg, po using spray-dried dispersion formulation; type: ADME, organism-based, Canis lupus familiaris; settings: in vivo
[5] = fCmax in dog at 15 mg/kg, po using spray-dried dispersion formulation; type: ADME, organism-based, Canis lupus familiaris; settings: in vivo
[6] = fCmax in rat at 30 mg/kg, po administered for 14 days; type: ADME, organism-based; settings: in vivo, 336 h, time 14 day
How it was run: (§2)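 2-week repeat oral dosing in rats, 0.5% methylcellulose formulation; N=4/sex/dose; doses 3, 10, 30 (males)/15 (females) mg/kg; unbound exposures reported per dose and sex.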

[7] = fCmax in rat at 10 mg/kg, po administered for 14 days; type: ADME, organism-based; settings: in vivo, 336 h, time 14 day; how it was run: as §2
[8] = Unbound brain concentration in amphetamine-induced C57BL/6J mouse model of hyperlocomotion at 1 mg/kg, sc measured after 1 hr; type: ADME, organism-based; settings: in vivo
How it was run: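 Satellite PK animals from the mouse aLMA study, N=2/dose. Dosed subcutaneously with a solution in 5/15/80 DMSO/Solutol/water. Plasma and brain were sampled at T = 1 h.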

[9] = Partial agonist activity at muscarinic M2/M3 receptor in Hartley guinea pig ileum assessed as stimulation of contraction; type: tissue-based; settings: Cavia porcellus
How it was run: (§3)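 Agonist mode used a guinea pig ileum tissue bath with the compound applied alone. Concentration–response curves were run with or without the non-selective muscarinic antagonist atropine. Contraction was expressed relative to the maximal carbachol response.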

[10] = Partial agonist activity at muscarinic M2/M3 receptor in Hartley guinea pig ileum assessed as stimulation of contraction relative to carbachol; type: tissue-based, Cavia porcellus; how it was run: as §3
[11] = molecular target: T1, Muscarinic acetylcholine receptor M1 (Rattus norvegicus) (UniProt P08482); test: Agonist activity at muscarinic M1 receptor in Sprague-Dawley rat hippocampal slice assessed as increase in CA1 spiked rates by electrophysiological analysis; settings: filed as agonist
T1 sequence (whole entry): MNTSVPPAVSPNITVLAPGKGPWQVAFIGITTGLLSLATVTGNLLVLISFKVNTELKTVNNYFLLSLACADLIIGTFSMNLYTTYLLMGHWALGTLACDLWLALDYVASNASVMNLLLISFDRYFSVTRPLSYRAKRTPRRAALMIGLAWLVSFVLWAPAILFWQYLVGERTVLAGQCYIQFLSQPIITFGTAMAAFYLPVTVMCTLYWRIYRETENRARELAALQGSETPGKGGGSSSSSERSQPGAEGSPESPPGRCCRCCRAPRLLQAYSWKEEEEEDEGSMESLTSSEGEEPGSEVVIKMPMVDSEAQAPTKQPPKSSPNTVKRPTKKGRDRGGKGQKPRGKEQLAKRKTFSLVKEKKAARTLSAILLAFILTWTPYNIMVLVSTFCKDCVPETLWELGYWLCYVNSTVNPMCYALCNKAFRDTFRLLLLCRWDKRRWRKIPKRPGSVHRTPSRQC

[12] = molecular target: T2, Muscarinic acetylcholine receptor M1 (Homo sapiens, UniProt P11229); test: Positive allosteric modulation of muscarinic M1 receptor (unknown origin) assessed as increase in Ach-induced recruitment of beta-arrestin by Path Hunter assay; type: cell-based, CHO
T2 sequence (P11229 whole entry): T1 sequence (whole entry) with V5A, S254T, S309P, K320R, G337A, V413I

[13] = Ratio of AUC in dog brain to fAUC in dog plasma; type: ADME, cell-free, Canis lupus familiaris; settings: in vivo
[14] = Ratio of AUC in C57BL/6 mouse brain to plasma at 1 mg/kg, sc; type: ADME, organism-based; settings: brain and plasma, read-out: Ratio AUC
[15] = In vivo positive allosteric modulation of muscarinic M1 receptor in CD1 mouse assessed as increase in ACh-induced IP-1 levels in […] tissue at 1 mg/kg, sc measured after 2 hrs by HTRF assay relative to baseline; type: functional
How it was run: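 Given sc as a solution in 5/15/80 DMSO/Solutol/water. Striatal IP1 was read 2 h after dosing and expressed as fold increase over baseline. Compound levels were measured in striatal tissue at 2 h (N=5/dose). Each animal's fold increase was plotted against its unbound brain concentration.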

[16] = test system: Rattus norvegicus; test: Reversal of scopolamine-induced memory impairment in Wistar rat model at 0.32 mg/kg, po administered 15 min before training followed by 30 mins later administration with scopolamine measured after 24 hrs by Morris water maze test
[17] = molecular target: Muscarinic acetylcholine receptor M3 (Homo sapiens, UniProt P20309); test: Positive allosteric modulation of human recombinant muscarinic M3 receptor stably expressed in CHO cells assessed as increase in Ach-induced accumulation of intracellular calcium level upto 10 uM incubated for 10 mins followed by addition of Ach at EC20 concentration by Fluo-8AM dye based FLIPR TETRA method
Chain of Muscarinic acetylcholine receptor M3 (P20309 whole entry): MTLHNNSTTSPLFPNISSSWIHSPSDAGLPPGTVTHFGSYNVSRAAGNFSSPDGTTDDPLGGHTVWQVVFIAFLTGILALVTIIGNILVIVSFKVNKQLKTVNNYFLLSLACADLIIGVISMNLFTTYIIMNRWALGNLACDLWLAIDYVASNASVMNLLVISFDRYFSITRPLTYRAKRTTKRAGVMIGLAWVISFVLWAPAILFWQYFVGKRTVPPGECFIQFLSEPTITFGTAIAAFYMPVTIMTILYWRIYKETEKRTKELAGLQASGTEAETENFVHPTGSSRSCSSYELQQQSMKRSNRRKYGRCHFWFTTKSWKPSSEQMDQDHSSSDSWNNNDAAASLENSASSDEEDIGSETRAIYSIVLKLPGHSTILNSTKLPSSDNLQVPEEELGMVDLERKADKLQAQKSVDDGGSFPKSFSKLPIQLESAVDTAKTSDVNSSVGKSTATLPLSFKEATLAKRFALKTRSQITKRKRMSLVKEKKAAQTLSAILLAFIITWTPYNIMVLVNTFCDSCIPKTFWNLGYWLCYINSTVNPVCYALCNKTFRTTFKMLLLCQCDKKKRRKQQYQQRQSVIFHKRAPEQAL

Cc1cnc(C(=O)N[C@H]2CCOC[C@@H]2O)cc1Cc1ccc(-c2cscn2)cc1
Activity [1]: 7 mmHg
Activity [2]: Non-Toxic
Activity [3]: Toxic
fAUC [4]: 7.765 µM·h
fCmax [5]: 1050 nM
fCmax [6]: 1221 nM
fCmax [7]: 562 nM
Drug uptake(free) [8]: 18.5 nM
EC50 [9]: 351 nM
Emax [10]: 77%
Activity [11]: Dose-dependent effect
EC50 [12]: 365 nM
Ratio AUC [13]: 0.6
Kp [14]: 0.2
fold change (FC) [15]: 2
Activity [16]: Active
Activity [17]: Not Active
